Tests used:
[1] = tested on: MCF7; experiment: Cytotoxicity against human MCF7 cells after 72 hrs by MTT assay; assay type: functional, cell-based
In short: (§1)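 Cells grown in RPMI1640 with 10% FBS, penicillin and streptomycin; log-phase cells seeded per well (MCF-7 1.0 × 10^4; A549 4.5 × 10^3). After 24 h, exposed to various concentrations for 72 h.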

[2] = tested on: A549; experiment: Cytotoxicity against human A549 cells after 72 hrs by MTT assay; assay type: functional, cell-based; in short: as §1

SMILES | IC50 ([1]; mcf7) | IC50 ([2]; a549) | IC50 ([1]; Homo sapiens, MCF7, 72 h, read-out: IC50) | IC50 ([2]; Homo sapiens, A549, 72 h, read-out: IC50)
COc1cc2c(cc1OC)[C@@H]1Cc3ccc(O)c(OC)c3C(=O)N1CC2 | Not Active | Not Active | – | –
CC1=CCC[C@@H]2[C@@](C)(CC/C(C=O)=C\C(=O)O)[C@H](C)CC[C@@]12C | – | – | 3.7 µM | 3.1 µM
CC1=CC(=O)C[C@@H]2[C@@](C)(CC/C(C)=C\C(=O)O)[C@H](C)CC[C@@]12C | Not Active | Not Active | – | –
C=C1CCC[C@@H]2[C@@](C)(CC/C(=C\C(=O)O)CO)[C@H](C)C[C@H](O)[C@@]12C | Not Active | Not Active | – | –
COc1cc2c(cc1OC)[C@@H]1Cc3ccc(O)c(O)c3C(=O)N1CC2 | Not Active | Not Active | – | –
C[C@@H]1CC[C@]2(C)[C@H](CCC[C@]23CO3)[C@@]1(C)CC/C(=C\C(=O)O)CO | Not Active | Not Active | – | –
CCCCC/C=C\C/C=C\CCCCCCCC(=O)OCC(O)CO (stereo not given) | Not Active | Not Active | – | –
COc1cc2c(cc1O)[C@@H]1Cc3cc(O)c(OC)cc3C(=O)N1CC2 | Not Active | Not Active | – | –
CC1=CCC[C@@H]2[C@@](C)(CC/C(=C\C(=O)O)CO)[C@H](C)C[C@H](O)[C@@]12C | Not Active | Not Active | – | –
COc1cc2c(cc1OC)[C@@H]1Cc3cc(O)cc(OC)c3C(=O)N1CC2 | Not Active | Not Active | – | –
COc1cc2c(cc1O)[C@@H]1Cc3cc(OC)c(O)c(OC)c3C(=O)N1CC2 | Not Active | Not Active | – | –
COc1c(O)cc2c(c1OC)-c1nccc(C)c1C2=O [DARIENINE] | Not Active | Not Active | – | –
COc1cc(/C=C/C(=O)NCCc2ccc(O)c(O)c2)ccc1O [N-TRANS-FERULOYLDOPAMINE] | Not Active | Not Active | – | –
COc1cc2c(cc1OC)[C@@H]1Cc3cc(O)c(OC)c(OC)c3C(=O)N1CC2 | Not Active | Not Active | – | –
COc1cc2c(cc1OC)[C@@H]1Cc3ccc(OC)c(OC)c3C(=O)N1CC2 | Not Active | Not Active | – | –

Reference: ChEMBL document CHEMBL1154791, “Constituents of Polyalthia longifolia var. pendula” (J Nat Prod, 2009)
